# Rows were chosen to be rich in hits. Some 5.1% of all compounds tested hit in one or more screens of this group.
# STAT3 act: increases IL-6 driven STAT3 reporter signal | U3A cells, IL-6 STAT3-luciferase reporter, luminescence; 100% = signal with IL-6 EC80 alone | activation (% of control), % at 5.6 µM | 0.91% of 190,000 active | AID 871;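 active means activation above the screen-wide mean of compound activation plus 3 SD, cut at about 130% in these data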;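 further: 0% = background luminescence of wells with medium and substrate only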
#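 Material: STAT3-luciferase reporter U3A cells; Probe or stimulus: IL-6 (33 ng/mL); Incubation: compound pre-incubation 1 h before IL-6, then 6 h stimulation at 37 °C; Technique: luminescence from STAT3-driven luciferase reporter; Evaluation: % activation versus median of IL-6-stimulated wells; Controls: IL-6-only high control.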
# STAT1 blocker: reduces IFN-gamma driven STAT1 reporter signal. inhibition, % at 5.5 µM. 0.35% of 200,000 active. NIH 3T3 STAT1-luciferase reporter, luminescence. AID 920;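 active means inhibition above a set limit, the mean inhibition across all tested compounds plus 3 SD, cut at about 34% in these data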;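 further: 0% = IFN-gamma with DMSO and 100% = IFN-gamma with 300 µM nifuroxazide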
# STAT3 blocker: inhibitors of IL-6 induced STAT3 signaling; inhibition, % at 5.5 µM; U3A cells, IL-6 STAT3-luciferase reporter, luminescence; host cell line lacks STAT1; 0.89% of 190,000 active; AID 862;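 active means inhibition above the mean inhibition across all screened compounds plus 3 SD, cut at about 44% in these data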;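 further: 0% = DMSO only wells and 100% = 100 µM nifuroxazide control wells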
# NF-kB neuron act: compounds increasing NF-kB expression in human neuronal cells | NF-kB reporter expression; hits give high values | fold change at 12.5 µM | 1.6% of 190,000 active | AID 1239; in the data active means fold change above about 3.3
# STAT1 act: activators of IFN-gamma induced STAT1 signaling. NIH 3T3 STAT1-luciferase reporter, luminescence; 100% = IFN-gamma alone, no compound. activation (% of control), % at 5.5 µM. 2.6% of 200,000 active. AID 932;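 active means activation above the screen-wide mean activation plus 3 SD, cut at about 130% in these data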;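 further: raw ratio to IFN-gamma control signal so 100% means no change and 0% no light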
# APP 5'UTR act: activates APP 5'UTR luciferase reporter; SH-SY5Y APP 5'UTR luciferase reporter, luminescence; zero percent = DMSO vehicle wells; activation, % at 2 µM; 1% of 190,000 active; AID 1276;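 active means activation above a set limit, based on mean plus 3 SD of controls, cut at about 140% in these data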
# The depositor's hits bear a star; · = not tested or not shown.
SMILES,STAT3 act,STAT1 blocker,STAT3 blocker,NF-kB neuron act,STAT1 act,APP 5'UTR act
N#C/C(=C/c1ccc(N2CCOCC2)o1)c1ccc(Br)cc1,113.3,-16.1,-9.6,2.04,114.7,-9.8
Cn1c(C(=O)NCc2ccccn2)cc2c(=O)n3ccccc3nc21,91.2,-36.9,13.6,1.91,132.8*,16.9
C/C(=N\NC(=O)C1(C)CC1(Br)Br)c1ccc(NC(=O)C2CCC2)cc1 (configuration not stated),110.0,2.9,-7.5,1.04,97.4,-10.3
O=C(COc1ccc(Cl)cc1[N+](=O)[O-])N/N=C/c1cccs1,93.8,-1.8,11.0,1.17,99.8,27.7
Cc1nc(N)sc1-c1csc(Nc2ncccn2)n1,90.6,-27.6,13.7,2.48,124.9,177.3*
c1ccc(-n2cnc3cc(NCc4ccccn4)ccc32)cc1,101.1,-33.4,2.8,2.14,130.9*,85.7
COc1cccc(CSc2nc3ccccc3[nH]2)c1,86.5,-20.2,12.5,4*,118.4,89.0
O=C(c1ccc2c(c1)OCO2)N1CCN(c2ccc(Cl)cc2)CC1,90.9,13.2,14.3,0.95,88.0,-9.6
Cc1ccccc1OCCCC(=O)Nc1nncs1,112.5,-15.5,-14.7,1.13,115.2,4.5
CC(C)c1ccc(NC(=O)COc2ccccn2)cc1,88.3,-33.9,20.0,1.27,129.9*,41.5
Cc1ccc(-n2ncc3c(NCc4ccccc4)ncnc32)cc1,106.8,-40.0,-2.7,1.53,136.5*,53.5
Cc1sc(NC(=O)c2ccc(F)cc2)c(CN2CCCCCC2)c1C,122.5,-34.2,-15.2,1.35,131.2*,46.2
CCc1cccc2c(C(=S)N3CCOCC3)c[nH]c12,92.5,-0.3,13.9,0.98,99.0,-1.9
Nc1nc(-c2cccc(F)c2)cs1,105.6,-16.6,-4.2,3.36*,113.7,17.7
CCOC(=O)N1CCN(S(=O)(=O)c2ccc(C(=O)Nc3nc4ccc(F)cc4s3)cc2)CC1,94.6,2.7,8.8,1.22,97.5,11.2
COc1cccc(-c2nc3ccccc3c(=O)o2)c1,92.5,4.8,13.2,1.68,95.6,-4.2
O=C1CC(c2ccco2)CC(O)=C1C=Nc1cc(Cl)ccc1Cl (configuration not stated),99.4,-0.8,-1.8,1.07,100.8,2.9
COc1ccc(CC(=O)NNC(=S)Nc2ccccc2)cc1Cl,103.1,-7.5,1.1,1.12,103.7,-0.6
C(=N\Nc1nc2ccccc2s1)/c1cccs1,119.2,-51.2,-18.6,7.07*,145.7*,212.2*
Cc1cccc(NC(=S)NCCC(C)C)c1,103.0,-2.0,-0.9,1.03,101.8,5.8
O=C(Nc1nc(-c2ccccn2)cs1)c1ccc(Cl)s1,108.1,-0.4,-9.7,2.02,101.3,-77.2
C=CCNC(=O)c1cc2c(C(F)(F)F)nn(C)c2s1,94.1,3.4,13.0,1.07,96.9,-6.1
CCn1nc(C)cc1C(=O)N1CCCC(CCC(=O)NCc2ccccc2F)C1 (configuration not stated),91.1,16.4,14.4,1.09,83.8,-2.5
Cc1ccsc1/C=N/Nc1ncc(Cl)cc1Cl,89.0,-43.0,12.0,2.4,139.5*,·
COc1ccc(NC(=O)/C=C/c2ccc(F)cc2)cn1,96.3,-40.2,6.6,2.03,135.8*,18.9
SMILES,STAT3 act,STAT1 blocker,STAT3 blocker,NF-kB neuron act,STAT1 act,APP 5'UTR act
O=C(N/N=C/c1cn(-c2cccs2)nc1-c1ccccc1)c1ccccc1Br,82.6,4.8,19.6,0.61,95.7,18.8
C/C(=N\NC(=O)c1nn(C)c(C)c1Br)c1cccc(NC(=O)c2ccc(F)cc2)c1,94.3,-44.2,7.0,1.38,138.7*,59.6
CCc1cccc(Nc2cc(C)nc3ncnn23)c1,103.0,-4.5,-3.6,0.84,104.1,15.4
Nc1nc2n(n1)C(=O)CC(c1ccccc1)N2 (configuration not stated),95.2,-1.8,15.4,1.06,100.0,-0.9
O=c1n(-c2ccc(Br)cc2)cnn1-c1ncccc1[N+](=O)[O-],99.3,-35.9,7.1,2.42,130.5*,55.5
CC(O)CNCc1ccccc1C(F)(F)F (configuration not stated),107.1,-0.3,-2.1,0.91,98.3,2.5
COc1ccc(/C=C/C(=O)Oc2cc(C)[nH]c(=O)c2[N+](=O)[O-])cc1OC,102.6,6.2,0.4,1.11,93.2,1.8
CCC(=O)Nc1cccc(C(=O)/C=C/c2cccs2)c1,88.8,-2.1,20.7,2.63,102.2,45.5
CCOC(=O)c1ccc2nc(Nc3nc4ccc(F)cc4s3)sc2c1,37.9,43.0*,73.4*,0.77,61.7,-6.8
C/C(=N\OC(=O)c1cccc(C(F)(F)F)c1)c1sc(-c2ccccc2)nc1C,107.2,4.2,-2.4,3.98*,96.2,10.8
CC(=O)c1cccc(NC(=O)C(=O)Nc2cccc3ccccc23)c1,100.8,-42.1,1.3,1.47,136.8*,70.0
CC(=O)Nc1cccc(C(=O)N/N=C/c2ccccc2F)c1,100.6,-48.5,-3.0,2.72,143.1*,46.6
Cc1cccc[n+]1CCCCCCCCCC[n+]1ccccc1C,102.8,1.4,2.6,1.02,98.6,1.0
COc1ccc(C(=O)NCc2nc3ccccc3[nH]2)cc1OC,94.4,-4.9,12.0,1.48,104.4,-5.4
c1cnc(SCCOc2ccc3c(c2)CCC3)nc1,98.7,-55.2,1.6,7.18*,149.8*,·
O=C(CCCC(=O)OCC(=O)c1cccs1)Nc1ccc(F)cc1,102.6,-0.9,-0.7,1.01,101.4,7.2
CCn1c(C2CCN(Cc3ccccc3)CC2)n[nH]c1=S,96.5,-0.6,14.0,1,98.9,154.1*
COc1ccc(/C(N)=N/OC(=O)c2cccc([N+](=O)[O-])c2)cc1OC,87.7,-1.1,14.9,1.34,100.4,·
CC(C)CCNC(=O)C(=O)Nc1ccccc1,100.5,-31.4,1.6,2.95,128.6*,130.1
CC/C(=N\NC(=O)c1csc(C)c1C)c1cccs1,91.6,-42.6,12.1,5.16*,138.1*,79.6
Cc1cccc(NS(=O)(=O)c2cccs2)n1,99.6,7.4,4.3,0.98,93.2,21.1
O=C(NCCC1=CCCCC1)NC1CCCCC1,100.1,-47.6,-0.5,4.46*,143.9*,81.6
COc1cc(C=O)ccc1OCc1cccc(Br)c1,104.1,-33.6,-4.8,1.07,129.5*,57.6
COC(=O)c1ccc2nc(NC(=O)C(C)(C)C)sc2c1,15.8,73.8*,99.7*,1.06,30.5,107.6
CCOC(=O)c1ccc(Nc2ncccc2[N+](=O)[O-])cc1,105.6,-39.0,-1.2,7.84*,134.8*,151.1*

# From PubChem
